Measurements from different studies.
Compare with care: the assays were run in different laboratories. Values after ≈ are worked out from the molar mass of the structure shown.

CN(c1ccc(F)cc1)c1c(-c2ccccn2)nc2ccccn12 gave an EC50 of 1 µM (Leishmania infantum; parasite growth; 5 days, intracellular, amastigote).
For O=C1NC(=S)N/C1=C\c1c2ccccc2c(-c2ccc(N(c3ccccc3)c3ccccc3)cc2)c2ccccc12, the MBC was over 1000 µg/mL (Streptococcus pyogenes; microbial killing, broth dilution; ATCC19615).
The IC50 of O=C(N[C@@H](Cc1ccccc1)C(=O)c1ncc(-c2ccccc2)s1)[C@H](Cc1ccccc1)NC(=O)N1CCOCC1 is reported as 32.5 µM (Leishmania infantum; parasite growth; intracellular, amastigote).
With O=C(O)CN1C(=O)/C(=C/c2ccc(-c3ccc(N(c4ccccc4)c4ccccc4)cc3)cc2)SC1=S the MBC was 500 µg/mL (≈ 957 µM) (Streptococcus pyogenes; microbial killing, broth dilution; ATCC19615).
CCCCCCC/C=C/C(=O)N1C(=O)/C(=C(\O)c2ccccc2)C(=O)C1CC(C)C (stereo not drawn) has an MIC of over 200 µg/mL (Stenotrophomonas maltophilia; microbial growth; ATCC13637).
CC(=O)C1=C(C)N2NC(c3ccccc3O)N(C(Cc3c[nH]c4ccccc34)C(=O)O)C2=NC1c1ccc(Cl)cc1 (stereo not drawn) gave an inhibition zone of 18 mm (Streptococcus pyogenes; microbial growth; ATCC19615; 10 µg/mL, 24 h).
With O=C(N[C@@H](Cc1ccccc1)C(=O)c1nc2ccccc2o1)[C@H](Cc1ccccc1)NC(=O)N1CCOCC1 the IC50 was over 64 µM (Leishmania infantum; parasite growth; intracellular, amastigote).
CCOC(=O)C1=C(C)N2NC(C)(c3ccccc3O)N(C(Cc3c[nH]c4ccccc34)C(=O)O)C2=NC1c1ccc(Cl)cc1 (stereo not drawn) has an inhibition zone of 31 mm (Streptococcus pyogenes; microbial growth; ATCC19615; 15 µg/mL, 24 h).
O=C(N[C@@H](Cc1ccccc1)C(=O)c1cc(-c2ccccc2)no1)[C@H](Cc1ccccc1)NC(=O)N1CCOCC1 (mixture of isomers) has an IC50 of over 64 µM (Leishmania infantum; parasite growth; intracellular, amastigote).
Cc1ccccc1-c1c(-c2ccccn2)nc2n1CCC2 has an EC50 of 1 µM (Leishmania infantum; parasite growth; 5 days, intracellular, amastigote).
COc1cc(OC)c(OC)cc1C=C1Oc2ccccc2C1=O has an inhibition of 30% (Streptococcus mutans; microbial growth; UA159; 50 µM).
The MIC of O=C(O)CN1C(=O)/C(=C/c2c3ccccc3c(-c3ccc(N(c4ccccc4)c4ccccc4)cc3)c3ccccc23)SC1=S is reported as over 1000 µg/mL (Streptococcus pyogenes; microbial growth, broth dilution; ATCC19615).
O=C(Nc1ccccc1-c1ccc(F)c(F)c1)c1nccnc1C(F)(F)F gave an EC50 of over 100 µg/mL (Diaporthe citri; microbial growth).
With O=C1NC(=S)N/C1=C\c1ccc(-c2ccc(N(c3ccccc3)c3ccccc3)cc2)c2ccccc12 the MIC was over 1000 µg/mL (Streptococcus pyogenes; microbial growth, broth dilution; ATCC19615).
C[Si](C)(C)c1cc(C(=O)[C@H](Cc2ccccc2)NC(=O)[C@H](Cc2ccccc2)NC(=O)N2CCOCC2)no1 (mixture of isomers) gave an IC50 of over 64 µM (Leishmania infantum; parasite growth; intracellular, amastigote).
With N#Cc1c(-c2ccc(Cl)cc2)nc2n(c1=O)NC(c1ccccc1O)N2C(Cc1c[nH]c2ccccc12)C(=O)O (stereo not drawn) the inhibition zone was 34 mm (Streptococcus pyogenes; microbial growth; ATCC19615; 15 µg/mL, 24 h).
The IC50 of Fc1ccc(NCc2c(-c3ccccn3)nc3ccccn23)cc1 is reported as over 64 µM (Leishmania infantum; parasite growth; intracellular, amastigote).
CC(=O)C1=C(C)N2NC(C)(c3ccccc3O)N(C(Cc3c[nH]c4ccccc34)C(=O)O)C2=NC1c1ccc(Cl)cc1 (stereo not drawn) gave an inhibition zone of 32 mm (Streptococcus pyogenes; microbial growth; ATCC19615; 15 µg/mL, 24 h).
The MIC of CCCCCCC/C=C/C(=O)N1C(=O)/C(=C(\O)c2ccc(F)cc2)C(=O)C1CC(C)C (stereo not drawn) is reported as 50 µg/mL (≈ 116 µM) (Stenotrophomonas maltophilia; microbial growth; ATCC13637).
The EC50 of Clc1cccc(-c2c(-c3ccccn3)nc3n2CCC3)c1 is reported as 0.794 µM (Leishmania infantum; parasite growth; 5 days, intracellular, amastigote).
The MBC of O=C1NC(=S)S/C1=C\c1ccc(-c2ccc(N(c3ccccc3)c3ccccc3)cc2)cc1 is reported as over 1000 µg/mL (Streptococcus mutans; microbial killing, broth dilution; ATCC25175).
O=C(N[C@@H](Cc1ccccc1)C(=O)c1cc(-c2ccccc2)on1)[C@H](Cc1ccccc1)NC(=O)N1CCOCC1 (single isomer, unassigned) has an IC50 of over 64 µM (Leishmania infantum; parasite growth; intracellular, amastigote).
With O=C1C(=Cc2ccccc2)Oc2ccccc21 the inhibition was 80% (Streptococcus mutans; microbial growth; UA159; 50 µM).
CC(C)CN(c1ccc(F)cc1)c1c(-c2ccccn2)nc2ccccn12 gave an EC50 of 0.794 µM (Leishmania infantum; parasite growth; 5 days, intracellular, amastigote).
With O=C(O)CN1C(=O)/C(=C/c2ccc(-c3ccc(N(c4ccccc4)c4ccccc4)cc3)c3ccccc23)SC1=S the MIC was 1000 µg/mL (≈ 1750 µM) (Streptococcus pyogenes; microbial growth, broth dilution; ATCC19615).
The inhibition zone of CC(C(=O)O)N1C2=NC(c3ccc(Cl)cc3)C3=C(OC(C)(C)OC3=O)N2NC1(C)c1ccccc1O (stereo not drawn) is reported as 22 mm (Streptococcus pyogenes; microbial growth; ATCC19615; 15 µg/mL, 24 h).
For C/C(O)=C1\C(=O)C(CC(C)C)N(C(=O)CCCCCc2ccccc2)C1=O (stereo not drawn), the MIC was over 200 µg/mL (Stenotrophomonas maltophilia; microbial growth; ATCC13637).
The MBC of O=C1NC(=S)S/C1=C\c1c2ccccc2c(-c2ccc(N(c3ccccc3)c3ccccc3)cc2)c2ccccc12 is reported as over 1000 µg/mL (Streptococcus mutans; microbial killing, broth dilution; ATCC25175).
O=C(N[C@H](CCc1ccccc1)C(=O)c1cc(Cc2ccccc2)on1)[C@H](Cc1ccccc1)NC(=O)N1CCOCC1 gave an IC50 of over 64 µM (Leishmania infantum; parasite growth; intracellular, amastigote).
Fc1ccc(Nc2c(-c3ccccn3)nc3ccccn23)nc1 has an EC50 of over 63.1 µM (Leishmania infantum; parasite growth; 5 days, intracellular, amastigote).
O=C(O)CN1C(=O)/C(=C/c2ccc(-c3ccc(N(c4ccccc4)c4ccccc4)cc3)c3ccccc23)NC1=S gave an MBC of over 1000 µg/mL (Streptococcus pyogenes; microbial killing, broth dilution; ATCC19615).
For CCOC(=O)C1=C(C)N2NC(c3ccccc3O)N(C(Cc3c[nH]c4ccccc34)C(=O)O)C2=NC1c1ccc(Cl)cc1 (stereo not drawn), the inhibition zone was 18 mm (Streptococcus pyogenes; microbial growth; ATCC19615; 10 µg/mL, 24 h).
c1ccc(-c2c(-c3ccccn3)nc3n2CCC3)cc1 has an EC50 of 2 µM (Leishmania infantum; parasite growth; 5 days, intracellular, amastigote).
CCOC(=O)C1=C(C)N2NC(C)(c3ccccc3O)N(C(C)C(=O)O)C2=NC1c1ccc(Cl)cc1 (stereo not drawn) gave an inhibition zone of 14 mm (Streptococcus pyogenes; microbial growth; ATCC19615; 10 µg/mL, 24 h).
CCCCCCC/C=C/C(=O)N1C(=O)/C(=C(/C)O)C(=O)C1Cc1ccc(O)cc1 (stereo not drawn) gave an MIC of 100 µg/mL (≈ 250 µM) (Stenotrophomonas maltophilia; microbial growth; ATCC13637).
Cc1ccc2nc(-c3ccccc3)c(CNc3cccc(C(F)(F)F)c3)n2c1 has an IC50 of 32 µM (Leishmania infantum; parasite growth; intracellular, amastigote).
